Reference: ChEMBL document CHEMBL1250467, “Design, synthesis, and anticonvulsant activity of new N-Mannich bases derived from spirosuccinimides and spirohydantoins” (Bioorg Med Chem, 2010)
Calls of active or inactive are those of the source. The rule behind the calls is not given here.

How the values were obtained:
[1] = system: Mus musculus; experiment: Neurotoxicity in CF1 albino mouse assessed as ataxia at 300 mg/kg, ip after 4 hrs by rotarod test; type: toxicity, organism-based; set-up: dose 300 mg/kg, route intraperitoneal; details: in vivo
Outline: (§1)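 Male CF-1 mice; compounds suspended in 0.5% methylcellulose/water and injected ip at 30, 100 and 300 mg/kg. MES, scPTZ (pentylenetetrazole 85 mg/kg sc at the test time) and rotarod neurotoxicity were scored at 0.5 and 4 h. Value is the lowest dose active or toxic in half or more of the animals; signs such as ataxia or tremor were recorded.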

[2] = system: Mus musculus; experiment: Neurotoxicity in CF1 albino mouse assessed as muscle spasms at 300 mg/kg, ip after 4 hrs by rotarod test; type: toxicity, organism-based, Muscle tissue; set-up: dose 300 mg/kg, route intraperitoneal; details: in vivo; outline: as §1
[3] = system: Mus musculus; experiment: Anticonvulsant activity in CF1 albino mouse assessed as protection against subcutaneous pentylenetetrazole-induced seizures at 300 mg/kg, ip after 0.5 hrs; type: functional, organism-based; set-up: dose 300 mg/kg; outline: as §1
[4] = system: Mus musculus; experiment: Neurotoxicity in CF1 albino mouse assessed as tremors at 300 mg/kg, ip after 4 hrs by rotarod test; type: toxicity, organism-based; set-up: dose 300 mg/kg, route intraperitoneal; details: in vivo; outline: as §1
[5] = system: Mus musculus; experiment: Anticonvulsant activity in CF1 albino mouse assessed as protection against maximal electroshock-induced seizures at 300 mg/kg, ip after 0.5 hrs; type: functional, organism-based; set-up: dose 300 mg/kg; outline: as §1
[6] = system: Mus musculus; experiment: Anticonvulsant activity in ip dosed CF1 albino mouse assessed as dose required to protect against maximal electroshock-induced seizures after 4 hrs; type: functional; outline: as §1
[7] = system: Mus musculus; experiment: Anticonvulsant activity in CF1 albino mouse assessed as protection against subcutaneous pentylenetetrazole-induced seizures at 300 mg/kg, ip after 4 hrs; type: functional, organism-based; set-up: dose 300 mg/kg; outline: as §1
[8] = system: Rattus norvegicus; experiment: Anticonvulsant activity in Sprague-Dawley rat assessed as protection against maximal electroshock-induced seizures at 30 mg/kg po after 0.25 hrs; type: functional
Outline: (§2)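 Male Sprague–Dawley rats, four per group, given 30 mg/kg orally as a 0.5% methylcellulose/water suspension. MES protection scored at 0.25, 0.5, 1, 2 and 4 h after dosing, motor impairment checked in parallel; data are the number of the four rats protected.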

[9] = system: Mus musculus; experiment: Neurotoxicity in CF1 albino mouse at 300 mg/kg, ip after 4 hrs by rotarod test; type: toxicity, organism-based; set-up: dose 300 mg/kg, route intraperitoneal; details: in vivo; outline: as §1
[10] = system: Mus musculus; experiment: Neurotoxicity in CF1 albino mouse assessed as mortality at 300 mg/kg, ip after 4 hrs by rotarod test; type: toxicity, organism-based; set-up: dose 300 mg/kg, route intraperitoneal; details: in vivo
Outline: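 Male CF-1 albino mice, groups of eight, were given the compound ip as a suspension in 0.5% methylcellulose/water at 30, 100 and 300 mg/kg. Rotarod testing at 0.5 and 4 h scored inability to keep balance on the rod. The value is the lowest dose causing toxicity in half or more animals, with response comments such as death.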

[11] = system: Rattus norvegicus; experiment: Anticonvulsant activity in Sprague-Dawley rat assessed as protection against maximal electroshock-induced seizures at 30 mg/kg po after 2 hrs; type: functional; outline: as §2
[12] = system: Rattus norvegicus; experiment: Anticonvulsant activity in Sprague-Dawley rat assessed as protection against maximal electroshock-induced seizures at 30 mg/kg po after 1 hr; type: functional; outline: as §2
[13] = system: Mus musculus; experiment: Anticonvulsant activity in ip dosed CF1 albino mouse assessed as dose required to protect against maximal electroshock-induced seizures after 0.5 hrs; type: functional; outline: as §1
[14] = system: Rattus norvegicus; experiment: Anticonvulsant activity in Sprague-Dawley rat assessed as protection against maximal electroshock-induced seizures at 30 mg/kg po after 4 hrs; type: functional; outline: as §2
[15] = system: Rattus norvegicus; experiment: Anticonvulsant activity in Sprague-Dawley rat assessed as protection against maximal electroshock-induced seizures at 30 mg/kg po after 0.5 hrs; type: functional; outline: as §2
[16] = system: Mus musculus; experiment: Neurotoxicity in ip dosed CF1 albino mouse assessed as dose required to cause toxicity after 4 hrs by rotarod test; type: organism-based; details: in vivo; outline: as §1
[17] = system: Rattus norvegicus; experiment: Toxicity in Sprague-Dawley rat assessed as change in body weight at 600 mg/kg, ip measured after 24 hrs of clonus of one of the fore limbs seizure stage in non-protected rat; type: organism-based; set-up: dose 600 mg/kg, route intraperitoneal; details: in vivo
Outline: (§3)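 Male Sprague–Dawley rats (150–180 g) received compound ip at 600 mg/kg, then a challenge dose of pilocarpine. Seizure severity graded on the Racine scale; rats were scored as protected or not, and body weight change was taken 24 h after the first stage III seizure.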

[18] = species: Rattus norvegicus; experiment: Protection index, ratio of TD50 for Sprague-Dawley rat by rotarod test to ED50 for Sprague-Dawley rat by maximal electroshock test; type: functional
Outline: (§4)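 Male Sprague–Dawley rats dosed orally (0.5% methylcellulose/water suspension), groups of eight, tested at the previously estimated time of peak effect. Doses varied until at least three points lay in the 10–90% range of protection (MES, scPTZ) or minimal rotarod neurotoxicity. ED50/TD50 with 95% confidence intervals came from regression; PI = TD50/ED50.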

[19] = system: Mus musculus; experiment: Anticonvulsant activity in CF1 albino mouse assessed as protection against electrically-induced seizure at 100 mg/kg, ip after 0.5 hrs by 6Hz psychomotor seizure test; type: functional, organism-based; set-up: dose 100 mg/kg
Outline: (§5)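 Male CF-1 mice, compound suspended in 0.5% methylcellulose/water, given ip at 100 mg/kg; four mice per time point (0.25, 0.5, 1, 2, 4 h). Corneal stimulation with 0.2 ms monopolar rectangular pulses at 6 Hz for 3 s from a constant-current device, mice manually restrained. A mouse counted as protected if normal exploratory behaviour resumed within 10 s; motor impairment was noted alongside.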

[20] = system: Mus musculus; experiment: Neurotoxicity in CF1 albino mouse at 300 mg/kg, ip after 0.5 hrs by rotarod test; type: toxicity, organism-based; set-up: dose 300 mg/kg, route intraperitoneal; details: in vivo; outline: as §1
[21] = system: Mus musculus; experiment: Anticonvulsant activity in CF1 albino mouse assessed as protection against electrically-induced seizure at 100 mg/kg, ip after 0.25 hrs by 6Hz psychomotor seizure test; type: functional, organism-based; set-up: dose 100 mg/kg; outline: as §5
[22] = Neurotoxicity in po dosed Sprague-Dawley rat by rotarod test; type: toxicity, organism-based; details: in vivo; outline: as §4
[23] = system: Mus musculus; experiment: Anticonvulsant activity in CF1 albino mouse assessed as protection against electrically-induced seizure at 100 mg/kg, ip after 1 hr by 6Hz psychomotor seizure test; type: functional; details: route intraperitoneal; outline: as §5
[24] = system: Rattus norvegicus; experiment: Anticonvulsant activity in Sprague-Dawley rat assessed as protection against pilocarpine-induced status epilepticus at 600 mg/kg, ip; type: functional, organism-based; set-up: dose 600 mg/kg; outline: as §3
[25] = Displacement of [3H]batrachotoxin from neurotoxin site 2 of voltage-gated sodium channel in rat forebrain tissue; details: read-out: IC50
[26] = system: Mus musculus; experiment: Toxicity in CF1 albino mouse assessed as minimal motor impairment at 100 mg/kg, ip after 2 hrs; type: organism-based; set-up: dose 100 mg/kg, route intraperitoneal; details: in vivo; outline: as §5
[27] = system: Rattus norvegicus; experiment: Anticonvulsant activity in Sprague-Dawley rat assessed as protection against pilocarpine-induced status epilepticus at 600 mg/kg, ip measured after clonus of one of the fore limbs seizure stage; type: functional, organism-based; set-up: dose 600 mg/kg; outline: as §3
[28] = system: Mus musculus; experiment: Anticonvulsant activity in CF1 albino mouse assessed as protection against electrically-induced seizure at 100 mg/kg, ip after 4 hrs by 6Hz psychomotor seizure test; type: functional; outline: as §5
[29] = system: Rattus norvegicus; experiment: Anticonvulsant activity in po dosed Sprague-Dawley rat assessed as protection against maximal electroshock-induced seizures; type: functional; outline: as §4
[30] = system: Rattus norvegicus; experiment: Toxicity in Sprague-Dawley rat assessed as change in body weight at 600 mg/kg, ip measured after 24 hrs of clonus of one of the fore limbs seizure stage in protected rat; type: organism-based; set-up: dose 600 mg/kg, route intraperitoneal; details: in vivo; outline: as §3
[31] = system: Rattus norvegicus; experiment: Anticonvulsant activity in po dosed Sprague-Dawley rat assessed as time required to peak protection against seizures; type: functional

For O=C1NC2(CCc3ccccc3C2)C(=O)N1CN1CCN(c2ccccc2F)CC1 (stereo not drawn), which Activity [1] is on record?
Its Activity is “Non-toxic”.

What about the Activity [2] of the same compound?
The Activity was “Non-toxic”.

What about the Activity [3] of the same compound?
Its Activity is “inactive”.

What about the Activity [4] of the same compound?
The Activity was “Non-toxic”.

What about the Activity [5] of the same compound?
Its Activity is “inactive”.

And the Activity [6]?
The Activity was 100 mg/kg.

And the Activity [7]?
Its Activity is “inactive”.

What does the source list for O=C1NC2(CCc3ccccc3C2)C(=O)N1CN1CCN(Cc2ccccc2)CC1 (stereo not drawn)?
Activity [8]: 25%; Activity [9]: Non-toxic; Activity [10]: Non-toxic; Activity [3]: inactive; Activity [11]: 50%; Activity [12]: 75%; Activity [6]: 100 mg/kg; Activity [13]: 100 mg/kg; Activity [14]: 50%; Activity [7]: inactive; Activity [15]: 50%

For O=C1CC2(CCc3ccccc3C2)C(=O)N1CN1CCN(c2cccc(C(F)(F)F)c2)CC1 (stereo not drawn), which Activity [8] is on record?
The Activity was “inactive”.

What about the Activity [16] of the same compound?
The Activity was 300 mg/kg.

What about the Activity [17] of the same compound?
The Activity was 15 g.

And the PI [18]?
Its PI is >27.78.

And the Activity [19]?
Its Activity is “inactive”.

And the Activity [20]?
The Activity was “Non-toxic”.

What about the Activity [3] of the same compound?
The Activity was “inactive”.

And the Activity [21]?
Its Activity is “inactive”.

What about the Activity [11] of the same compound?
Its Activity is 75%.

And the TD50 [22]?
Its TD50 is > 250 mg/kg.

What about the Activity [5] of the same compound?
The Activity was “inactive”.

What about the Activity [23] of the same compound?
Its Activity is 25%.

What about the Activity [24] of the same compound?
The Activity was “inactive”.

What about the IC50 [25] of the same compound?
Its IC50 is 9.28 µM.

What about the Activity [26] of the same compound?
Its Activity is “Toxic”.

And the Activity [27]?
Its Activity is “inactive”.

And the Activity [12]?
Its Activity is 75%.

And the Activity [28]?
Its Activity is “inactive”.

And the ED50 [29]?
The ED50 was 9 mg/kg.

And the Activity [30]?
Its Activity is “Non-toxic”.

And the Activity [6]?
The Activity was 100 mg/kg.

What about the Activity [14] of the same compound?
Its Activity is 100%.

What about the Time [31] of the same compound?
The Time was 2 h.

And the Activity [7]?
Its Activity is “inactive”.

What about the Activity [15] of the same compound?
Its Activity is “inactive”.
